Data as given in ChEMBL document CHEMBL1649163, “Surfactants, aromatic and isoprenoid compounds, and fatty acid biosynthesis inhibitors suppress Staphylococcus aureus production of toxic shock syndrome toxin 1” (2009).

How the values were obtained:
Format in all cases: functional
[1] = tested on: Staphylococcus aureus; test: microbe, parasite or virus in culture; conditions: 24 h
[2] = tested on: Staphylococcus aureus; test: Effect on growth in Staphylococcus aureus MN8 at 1.00 mM after 24 hrs (reference value: 100%)
Outline: (§1)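 Test-tube growth assay: 10 ml growth medium (brain heart infusion with 10% fetal bovine serum, MgCl2, L-glutamine) inoculated to 5 × 10^6 CFU/ml from a 24 h 37°C preculture. Compound diluted in medium, or dissolved in methanol with methanol-matched controls. After 24 h at 37°C with 5% CO2, OD600 and viable counts read. Growth given as % of CFU/ml of untreated controls in the same experiment.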

[3] = tested on: Staphylococcus aureus; test: Effect on growth in Staphylococcus aureus MN8 at 2.00 mM after 24 hrs (reference value: 100%)
Outline: as §1

[4] = tested on: Staphylococcus aureus; test: Effect on growth in Staphylococcus aureus FRI-1187 at 3.00 mM after 24 hrs (reference value: 100%)
Outline: as §1

[5] = tested on: Staphylococcus aureus; test: microbe, parasite or virus in culture; conditions: 24 h; remark: listed apart in the source
[6] = tested on: Staphylococcus aureus; test: microbe, parasite or virus in culture; conditions: 24 h; remark: listed apart in the source
[7] = tested on: Staphylococcus aureus; test: Effect on growth in Staphylococcus aureus FRI-1187 at 1.50 mM after 24 hrs (reference value: 100%)
Outline: as §1

[8] = tested on: Staphylococcus aureus; test: microbe, parasite or virus in culture; conditions: 24 h; remark: listed apart in the source
[9] = tested on: Staphylococcus aureus; test: microbe, parasite or virus in culture; conditions: 28 h
[10] = tested on: Staphylococcus aureus; test: microbe, parasite or virus in culture; conditions: 32 h
[11] = tested on: Staphylococcus aureus; test: microbe, parasite or virus in culture; conditions: 32 h; remark: listed apart in the source
[12] = tested on: Staphylococcus aureus; test: microbe, parasite or virus in culture; conditions: 24 h; remark: listed apart in the source
[13] = tested on: Staphylococcus aureus; test: microbe, parasite or virus in culture; conditions: 32 h; remark: listed apart in the source
[14] = tested on: Staphylococcus aureus; test: microbe, parasite or virus in culture; conditions: 26 h
[15] = tested on: Staphylococcus aureus; test: microbe, parasite or virus in culture; conditions: 26 h; remark: listed apart in the source
[16] = tested on: Staphylococcus aureus; test: Effect on growth in Staphylococcus aureus MN8 at 0.75 mM after 24 hrs (reference value: 100%)
Outline: as §1

[17] = tested on: Staphylococcus aureus; test: microbe, parasite or virus in culture; conditions: 24 h; remark: listed apart in the source
[18] = tested on: Staphylococcus aureus; test: microbe, parasite or virus in culture; conditions: 24 h; remark: listed apart in the source
[19] = tested on: Staphylococcus aureus; test: Effect on growth in Staphylococcus aureus MN8 at 6.40 mM after 24 hrs (reference value: 100%)
Outline: as §1

[20] = tested on: Staphylococcus aureus; test: microbe, parasite or virus in culture; conditions: 24 h; remark: listed apart in the source
[21] = tested on: Staphylococcus aureus; test: Effect on growth in Staphylococcus aureus MN8 at 3.20 mM after 24 hrs (reference value: 100%)
Outline: as §1

[22] = tested on: Staphylococcus aureus; test: Effect on growth in Staphylococcus aureus MN8 at 0.10 % after 24 hrs (reference value: 100%)
Outline: as §1

[23] = tested on: Staphylococcus aureus
[24] = tested on: Staphylococcus aureus; test: Effect on growth in Staphylococcus aureus MN8 at 75.00 mM after 24 hrs (reference value: 100%)
Outline: as §1

[25] = tested on: Staphylococcus aureus; test: microbe, parasite or virus in culture; conditions: 24 h; remark: listed apart in the source
[26] = tested on: Staphylococcus aureus; test: Effect on growth in Staphylococcus aureus MN8 at 0.50 % after 24 hrs (reference value: 100%)
Outline: as §1

[27] = tested on: Staphylococcus aureus; remark: listed apart in the source
[28] = tested on: Staphylococcus aureus; test: microbe, parasite or virus in culture; conditions: 24 h; remark: listed apart in the source
[29] = tested on: Staphylococcus aureus; test: Effect on growth in Staphylococcus aureus MN8 at 6.50 mM after 24 hrs (reference value: 100%)
Outline: as §1

[30] = tested on: Staphylococcus aureus; test: microbe, parasite or virus in culture; conditions: 24 h; remark: listed apart in the source
[31] = tested on: Staphylococcus aureus; test: Effect on growth in Staphylococcus aureus MN8 at 0.65 mM after 24 hrs (reference value: 100%)
Outline: as §1

[32] = tested on: Staphylococcus aureus; test: microbe, parasite or virus in culture; conditions: 24 h; remark: listed apart in the source
[33] = tested on: Staphylococcus aureus; test: microbe, parasite or virus in culture; conditions: 24 h; remark: listed apart in the source
[34] = tested on: Staphylococcus aureus; test: Effect on growth in Staphylococcus aureus MN8 at 37.50 mM after 24 hrs (reference value: 100%)
Outline: as §1

[35] = tested on: Staphylococcus aureus; test: Effect on growth in Staphylococcus aureus MN8 at 7.50 mM after 24 hrs (reference value: 100%)
Outline: as §1

[36] = tested on: Staphylococcus aureus; test: microbe, parasite or virus in culture; conditions: 24 h; remark: listed apart in the source
[37] = tested on: Staphylococcus aureus; test: Effect on growth in Staphylococcus aureus MN8 at 0.67 mM after 24 hrs (reference value: 100%)
Outline: as §1

[38] = tested on: Staphylococcus aureus; test: microbe, parasite or virus in culture; conditions: 24 h; remark: listed apart in the source
[39] = tested on: Staphylococcus aureus; test: Effect on growth in Staphylococcus aureus FRI-1187 at 0.05 mM after 24 hrs (reference value: 100%)
Outline: as §1

[40] = tested on: Staphylococcus aureus; test: Effect on growth in Staphylococcus aureus MN8 at 0.01 mM after 24 hrs (reference value: 100%)
Outline: as §1

[41] = tested on: Staphylococcus aureus; test: Effect on growth in Staphylococcus aureus MN8 at 0.05 mM after 24 hrs (reference value: 100%)
Outline: as §1

[42] = tested on: Staphylococcus aureus; test: microbe, parasite or virus in culture; conditions: 24 h; remark: listed apart in the source
[43] = tested on: Staphylococcus aureus; test: Effect on growth in Staphylococcus aureus FRI-1187 at 0.50 mM after 24 hrs (reference value: 100%)
Outline: as §1

[44] = tested on: Staphylococcus aureus; test: microbe, parasite or virus in culture; conditions: 24 h; remark: listed apart in the source

## Oc1c(Cl)cc(Cl)c(Cl)c1Cc1c(O)c(Cl)cc(Cl)c1Cl [HEXACHLOROPHENE]
[1]
  inhibition at 1000 µM: 48.1%
[2]
  Activity: 143.81%
[3]
  Activity: 123.7%
[4]
  Activity: 35.2%
[5]
  inhibition at 2000 µM: 19.6%
[6]
  inhibition at 3000 µM: 63.5%
[7]
  Activity: 75%
[8]
  inhibition at 1500 µM: 74.3%

## CCCCCCCCCCCCOCCOCCOCCOCCO [LAURETH 4]
[9]
  inhibition at 10000 µM: 2.9%
[10]
  inhibition at 10000 µM: 0%
[11]
  inhibition at 2000 µM: 0.1%
[12]
  inhibition at 10000 µM: 0.2%
[13]
  inhibition at 20000 µM: 0%
[14]
  inhibition at 2000 µM: 1.7%
[15]
  inhibition at 20000 µM: 1.5%

## C=CC(C)(O)CCC=C(C)C (stereo unspecified) [LINALOOL]
[16]
  Activity: 121.6%
[17]
  inhibition at 750 µM: 12.2%

## CC1CCC(C(C)C)C(O)C1 (stereo unspecified) [MENTHOL]
[18]
  inhibition at 6400 µM: 1.8%
[19]
  Activity: 32.2%
[20]
  inhibition at 3200 µM: 24.4%
[21]
  Activity: 119.5%

## COC(=O)c1ccc(O)cc1 [METHYLPARABEN]
[22]
  Activity: 21.4%
[23]
  inhibition (INH): 20.7%

## C=CC(=C)CCC=C(C)C [MYRCENE]
[16]
  Activity: 110.8%
[24]
  Activity: 76.5%
[17]
  inhibition at 750 µM: 60.3%
[25]
  inhibition at 75000 µM: 75.2%

## OCCOc1ccccc1 [PHENOXYETHANOL]
[22]
  Activity: 54.3%
[26]
  Activity: 32.3%
[27]
  inhibition (INH): 25.1%
[23]
  inhibition (INH): 42.3%

## NC(=O)c1ccccc1O [SALICYLAMIDE]
[22]
  Activity: 61.5%
[26]
  Activity: 14.5%
[27]
  inhibition (INH): 11.3%
[23]
  inhibition (INH): 49.2%

## O=C(O)c1ccccc1O [SALICYLIC ACID]
[22]
  Activity: 31%
[23]
  inhibition (INH): 26.3%

## CCCCCCCCCCCCN(CCC(=O)O)CCC(=O)O [SODIUM LAURIMINODIPROPIONIC ACID]
[28]
  inhibition at 2200 µM: 1%

## CC1=CCC(O)(C(C)C)CC1 (stereo unspecified) [TERPINEOL]
[29]
  Activity: 90.5%
[30]
  inhibition at 6500 µM: 12.4%
[31]
  Activity: 112.7%
[32]
  inhibition at 650 µM: 82.3%

## CC1(O)CCC(C(C)(C)O)CC1 (stereo unspecified) [TERPIN]
[33]
  inhibition at 7500 µM: 77.9%
[34]
  Activity: 118.7%
[35]
  Activity: 124.7%
[36]
  inhibition at 37500 µM: 23.8%

## Cc1ccc(C(C)C)c(O)c1 [THYMOL]
[37]
  Activity: 99%
[38]
  inhibition at 670 µM: 37.4%

## Oc1cc(Cl)ccc1Oc1ccc(Cl)cc1Cl [TRICLOSAN]
[39]
  Activity: 136.4%
[40]
  Activity: 5.6%
[41]
  Activity: 0%
[42]
  inhibition at 50 µM: 9.9%
[43]
  Activity: 35.5%
[44]
  inhibition at 500 µM: 3.7%

## COc1cc(C(=O)O)ccc1O [VANILLIC ACID]
[22]
  Activity: 24.5%
[23]
  inhibition (INH): 38.5%
